Values after ≈ are worked out from the molar mass of the structure shown. Active and inactive are the calls of the source. The rule behind the calls is not given here.
How the values were obtained:
Alphaproteobacteria = experiment: Antimicrobial activity against Alphaproteobacteria MBIC3368 at 50 ug/disk after 48 hrs by paper disk method; type: functional, organism-based
Summary of the method: (§1)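 Paper disk method on marine broth agar seeded with the marine strain. Each 6 mm disk was loaded with 50 µg sample, air-dried, and laid on the plate. Inhibition zone read after 48 h at 30 °C.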

Salinivibrio costicola = experiment: Antimicrobial activity against sSalinivibrio costicola ATCC 33508 at 50 ug/disk after 48 hrs by paper disk method; type: functional, organism-based; summary of the method: as §1
Escherichia coli = experiment: Antimicrobial activity against Escherichia coli IFO 3301 at 50 ug/disk after 48 hrs by paper disk method; type: functional, organism-based
Summary of the method: (§2)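 Paper disk diffusion on nutrient broth agar plates seeded with the test strain. Sample loaded at 50 µg per 6 mm disk, air-dried, and placed on the agar surface. Growth-inhibition zone measured after 48 h incubation at 30 °C.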

Bacillus subtilis = experiment: Antimicrobial activity against Bacillus subtilis IFO 3134 at 50 ug/disk after 48 hrs by paper disk method; type: functional, organism-based; summary of the method: as §2
A549 [1] = experiment: Cytotoxicity against human A549 cells after 72 hrs up to 125 ug/mL by alamar blue assay; type: functional, cell-based
Summary of the method: (§3)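 A549 lung adenocarcinoma cells in DMEM with 10% FBS were seeded at 8 × 10^3 cells/well and preincubated 14 h at 37 °C under 5% CO2. Serially diluted samples were then added for 72 h. Alamar Blue was added for a further 4 h, and viability was read as absorbance at 590 nm.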

Candida albicans = experiment: Antimicrobial activity against sCandida albicans IFO 1060 at 50 ug/disk after 48 hrs by paper disk method; type: functional, organism-based; summary of the method: as §2
Staphylococcus aureus = experiment: Antimicrobial activity against Staphylococcus aureus IFO 12732 at 50 ug/disk after 48 hrs by paper disk method; type: functional, organism-based; summary of the method: as §2
[2] = test system: Leeuwenhoekiella marinoflava; experiment: Antimicrobial activity against Cytophaga marinoflava IFO 14170 at 50 ug/disk after 48 hrs by paper disk method; type: functional, organism-based; summary of the method: as §1
A549 [3] = experiment: Cytotoxicity against human A549 cells after 72 hrs by alamar blue assay; type: functional, cell-based; conditions: A549, 72 h; summary of the method: as §3

SMILES	Activity (Alphaproteobacteria)	Activity (Salinivibrio costicola)	Activity (Escherichia coli)	Activity (Bacillus subtilis)	Activity (A549 [1])	Activity (Candida albicans)	Activity (Staphylococcus aureus)	Activity [2]	IC50 (A549 [3]) [µg/mL]
CCCCCCCC(O)/C=C/[C@@H]1[C@H](O)[C@@H](C)NC(=O)[C@]1(O)C(=O)O (some centres undefined)	inactive	inactive	inactive	inactive	inactive	inactive	inactive	inactive	
CCCCCCCC(O)/C=C/[C@@H]1[C@@H]2OC(=O)[C@@]1(O)C(=O)N[C@@H]2C (some centres undefined) [AWAJANOMYCIN]	inactive	inactive	inactive	inactive		inactive	inactive	inactive	27.5 (≈ 84.5 µM)
CCCCCCCC(O)/C=C/[C@@H]1[C@H](O)[C@@H](C)NC(=O)[C@]1(O)CO (some centres undefined)	inactive	inactive	inactive	inactive		inactive	inactive	inactive	46.4 (≈ 141 µM)

From ChEMBL document CHEMBL1158063, “Awajanomycin, a Cytotoxic gamma-lactone-delta-lactam metabolite from marine-derived Acremonium sp. AWA16-1” (J Nat Prod, 2006)
